The text below walks through data of ChEMBL document CHEMBL1124551, “Nucleic acid related compounds. 57. Synthesis, x-ray crystal structure, lipophilic partition properties, and antiretroviral activities of anomeric 3'-azido-2',3'-dideoxy-2,6-diaminopurine ribosides” (J Med Chem, 1989).

Test [1] deals with MT4. The experiment in a line: Effective dose required to inhibit HIV-induced cytopathogenicity in human MT-4 cells. The format is functional. The settings on record: read-out: ED50 (the source's name). Put shortly:
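After 5 days at 37 °C, viable cells counted by trypan blue exclusion in a hemacytometer. ED₅₀ is the dose giving 50% protection against HIV-induced cytopathogenicity.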
(In general: Cytopathic effects are the visible damage that an infection or toxin causes in cultured cells.)

In test [2] the test system is MT4. The experiment in a line: Cytotoxic dose required to reduce MT-4 cell viability by 50%.
The nature of test [3]: Ratio of CD50 and ED50 values against inhibition of HIV in MT-4 cells. The format is functional, MT4.
Test [4] can be described thus: Effective dose required to inhibit MSV-induced transformation in murine C3H cells. The format is functional. The settings on record: Mus musculus, read-out: ED50 (the source's name). The essentials:
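Confluent mouse embryo C3H monolayers were infected with 80 focus-forming units of MSV for 90 min. Medium was then replaced with fresh medium holding graded compound concentrations. After 6 days at 37 °C, transformation was scored microscopically. ED₅₀ is the dose that inhibits transformation by 50%.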

Test [5] in a line: Toxic dose required to cause an alteration of normal C3H cell morphology. The class given is functional, Mus musculus. The essentials: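 C3H cell cultures were exposed to graded compound concentrations and examined by microscope. TD is the dose that alters normal cell morphology.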

Molecules are shown by their SMILES.

Take `[N-]=[N+]=N[C@@H]1C[C@H](N2C=NC3C(=O)N=C(N)N=C32)O[C@@H]1CO` (stereo not given in full): the EC50 turned out to be 2.8 µM in the test with MT4 [1] and 6.2 µM in test [4]. For the same molecule, the CD50 in the test on MT4 [2] came to 165 µM. Besides, the Ratio in test [3] stood at 59. The molecule further showed a TD in test [5] of more than 400 µM.

Turning to `Nc1nc(N)c2ncn([C@H]3CC[C@@H](CO)O3)c2n1`, the results for the EC50 (in the test on MT4 [1]; in test [4]) were 3.5 µM and 19 µM, respectively. For the same molecule, in the test with MT4 [2], the CD50 stood at 404 µM. Also, the Ratio in test [3] came out at 115. In test [5], the TD is more than 200 µM.
